Tests used:
Glutamate receptor 1 [1] = molecular target: T1, Glutamate receptor 1 (Homo sapiens, UniProt P42261); assay: (§1) Antagonist activity at human iGluA1 receptor flop isoform expressed in CHO-S cells coexpressing TARP gamma-8 and human EAAT3 assessed as inhibition of glutamate-induced increase in intracellular calcium levels after 2 mins followed by cyclothiazide/glutamate addition by fluo-4 AM dye based fluorescence imaging plate reader method; assay type: cell-based
Summary of the method: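 Transiently transfected CHO-S cells (human GluA1Q flop with TARP γ-8 and human EAAT3, DNA ratio 2:3), frozen, thawed, plated overnight at 37 °C; Fluo-4 AM loading 2 h at 22 °C. Compound added, then 2 min later glutamate (5 μM final); cyclothiazide (20 μM) plus glutamate (45 μM) 2 min after. FLIPR Ca2+ read; inhibition relative to 167 μM nonselective antagonist and buffer baseline; four-parameter logistic IC50; mean ± SEM, n ≥ 2.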

Cytochrome P450 1A2 [2] = molecular target: T2, Cytochrome P450 1A2 (Homo sapiens, UniProt P05177); assay: Induction of CYP1A2 in human hepatocytes at 0.2 to 20 uM compared to omeprazole; assay type: ADME, cell-based, Hepatocyte
T2 sequence (P05177 whole entry): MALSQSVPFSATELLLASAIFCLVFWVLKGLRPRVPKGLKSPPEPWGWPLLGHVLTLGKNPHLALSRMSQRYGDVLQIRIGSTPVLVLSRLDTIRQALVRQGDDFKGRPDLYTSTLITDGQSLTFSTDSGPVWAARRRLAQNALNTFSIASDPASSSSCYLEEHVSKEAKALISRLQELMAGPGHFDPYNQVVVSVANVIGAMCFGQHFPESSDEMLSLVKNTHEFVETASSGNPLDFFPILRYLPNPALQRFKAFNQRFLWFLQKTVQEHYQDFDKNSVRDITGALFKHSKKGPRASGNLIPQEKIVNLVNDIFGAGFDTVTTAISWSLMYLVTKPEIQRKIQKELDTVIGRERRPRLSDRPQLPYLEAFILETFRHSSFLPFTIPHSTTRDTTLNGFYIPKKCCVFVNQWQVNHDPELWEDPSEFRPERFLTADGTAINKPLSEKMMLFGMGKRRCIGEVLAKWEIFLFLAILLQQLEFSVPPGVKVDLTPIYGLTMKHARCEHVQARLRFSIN
Summary of the method: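 Human hepatocytes treated over a concentration range; CYP1A2 fold induction expressed as percent of omeprazole; >30% taken as induction, <15% as none.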

Hepatocyte [3] = assay: Drug metabolism in rat hepatocytes assessed as glucuronidation; assay type: ADME, cell-based
Hepatocyte [4] = assay: Drug metabolism in human hepatocytes assessed as glucuronidation; assay type: ADME, cell-based
Glutamate receptor 1 [5] = molecular target: T1, Glutamate receptor 1; assay: as §1, with “gamma-2” for “gamma-8 and human EAAT3”; assay type: cell-based
Hepatocyte [6] = assay: Drug metabolism in human hepatocytes assessed as oxidative metabolite formation; assay type: ADME, cell-based
Glutamate receptor 1 [7] = molecular target: T1, Glutamate receptor 1; assay: Antagonist activity at human iGluA1 receptor flip isoform expressed in CHO-S cells assessed as inhibition of glutamate-induced increase in intracellular calcium levels after 2 mins followed by cyclothiazide/glutamate addition by fluo-4 NW dye based fluorescence imaging plate reader method; assay type: cell-based
[8] = Clearance in rat; assay type: ADME, organism-based; details: in vivo
Hepatocyte [9] = assay: Drug metabolism in rat hepatocytes assessed as oxidative metabolite formation; assay type: ADME, cell-based
Cytochrome P450 1A2 [10] = molecular target: T2, Cytochrome P450 1A2; assay: Inhibition of human CYP1A2; assay type: ADME
Glutamate receptor 1 [11] = molecular target: T1, Glutamate receptor 1; assay: Antagonist activity at human iGluA1 receptor flop isoform expressed in CHO-S cells coexpressing TARP gamma-3 assessed as inhibition of glutamate-induced increase in intracellular calcium levels after 2 mins followed by cyclothiazide/glutamate addition by fluorescence imaging plate reader method; assay type: cell-based
Summary of the method: (§2)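 Human GluA1 flop transiently co-expressed with the TARP subtype in CHO-S cells. Frozen cells were thawed, plated at 50,000 cells/well and cultured overnight at 37 °C. Buffer was HBSS with 20 mM HEPES pH 7.4, 2.5 mM probenecid and 4 mM CaCl2. Compound was added, then cyclothiazide (20 μM final) plus glutamate (45 μM final). FLIPR Ca2+ read, normalised to full antagonist block and buffer baseline. Four-parameter IC50; mean ± SEM, n ≥ 2.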

Glutamate receptor 1 [12] = molecular target: T1, Glutamate receptor 1; assay: Antagonist activity at human iGluA1 receptor flop isoform expressed in CHO-S cells coexpressing TARP gamma-4 assessed as inhibition of glutamate-induced increase in intracellular calcium levels after 2 mins followed by cyclothiazide/glutamate addition by fluorescence imaging plate reader method; assay type: cell-based; summary of the method: as §2
UGT [13] = assay: Drug metabolism assessed as UGT-mediated compound glucuronidation in human liver microsomes; assay type: ADME; details: read-out: Drug metabolism
Summary of the method: (§3)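 Microsomes incubated with appropriate cofactors for UGT; percent metabolism, n = 1.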

Hepatocyte [14] = assay: Drug metabolism in rat hepatocytes assessed as glucuronidation by LC/MS/MS analysis; assay type: ADME, cell-based
Hepatocyte [15] = assay: Drug metabolism in human hepatocytes assessed as sulfation by LC/MS/MS analysis; assay type: ADME, cell-based
UGT [16] = assay: Drug metabolism assessed as UGT-mediated compound glucuronidation in rat liver microsomes; assay type: ADME; details: read-out: Drug metabolism; summary of the method: as §3
Rattus norvegicus [17] = assay: Anticonvulsant activity in po dosed Sprague-Dawley rat assessed as inhibition of pentylenetetrazole-induced clonic convulsions administered 30 mins prior to PTZ dosing measured over 30 mins; assay type: functional
Rattus norvegicus [18] = assay: Toxicity in Sprague-Dawley rat assessed as motor impairment at 30 mg/kg, po by inverted screen test; assay type: organism-based; details: in vivo
Summary of the method: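 Oral dosing in rats, then inverted screen motor-function score. Plasma exposure measured. Mean ± SEM of ≥4 rats/group, compared with vehicle control.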

Rattus norvegicus [19] = assay: Protective index, ratio of TD50 for motor impairment to ED50 for inhibition of pentylenetetrazole-induced clonic convulsions in po dosed Sprague-Dawley rat
Summary of the method: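 PI = inverted screen TD50 divided by PTZ ED50. For the ED50, rats were dosed orally 30 min before PTZ (35 mg/kg, sc), with n = 10 per group. Read-out was % block of clonic convulsions; ED50 given with 95% confidence limits.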

[20] = AUC in rat plasma at 30 mg/kg, po measured on day 1; assay type: ADME, organism-based
[21] = Cmax in rat plasma at 30 mg/kg, po measured on day 1; assay type: ADME, organism-based; parameters: dose 30 mg/kg, route oral
[22] = AUC in rat plasma at 30 mg/kg, po measured on day 4; assay type: ADME, organism-based
Summary of the method: (§4)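 Rats dosed orally at 30 mg/kg for 4 days; plasma Cmax and AUC determined.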

[23] = Cmax in rat plasma at 30 mg/kg, po measured on day 4; assay type: ADME, organism-based; parameters: dose 30 mg/kg, route oral; summary of the method: as §4

T1 sequence (P42261 whole entry, canonical isoform): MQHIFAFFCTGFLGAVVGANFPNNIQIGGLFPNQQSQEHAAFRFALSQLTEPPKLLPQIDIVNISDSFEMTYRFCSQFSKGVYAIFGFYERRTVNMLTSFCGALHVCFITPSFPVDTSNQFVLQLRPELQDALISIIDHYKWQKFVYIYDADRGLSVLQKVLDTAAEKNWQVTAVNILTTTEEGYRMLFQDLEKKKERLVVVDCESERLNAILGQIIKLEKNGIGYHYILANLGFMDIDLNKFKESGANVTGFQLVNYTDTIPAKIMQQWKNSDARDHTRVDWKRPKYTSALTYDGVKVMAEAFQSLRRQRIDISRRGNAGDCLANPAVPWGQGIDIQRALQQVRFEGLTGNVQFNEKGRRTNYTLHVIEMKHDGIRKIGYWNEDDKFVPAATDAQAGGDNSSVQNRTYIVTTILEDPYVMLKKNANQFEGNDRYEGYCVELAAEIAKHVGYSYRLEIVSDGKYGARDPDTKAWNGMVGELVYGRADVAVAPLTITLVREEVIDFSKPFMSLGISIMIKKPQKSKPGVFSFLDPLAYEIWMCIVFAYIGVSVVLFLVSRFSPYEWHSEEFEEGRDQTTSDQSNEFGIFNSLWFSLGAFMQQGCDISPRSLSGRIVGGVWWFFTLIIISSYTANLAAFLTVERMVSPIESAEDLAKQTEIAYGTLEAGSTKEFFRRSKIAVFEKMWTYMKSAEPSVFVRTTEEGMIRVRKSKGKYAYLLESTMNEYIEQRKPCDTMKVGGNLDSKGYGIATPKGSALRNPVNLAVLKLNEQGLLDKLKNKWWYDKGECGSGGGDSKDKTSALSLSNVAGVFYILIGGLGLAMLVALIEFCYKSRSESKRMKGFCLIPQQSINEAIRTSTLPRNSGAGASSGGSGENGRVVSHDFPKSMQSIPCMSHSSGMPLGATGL

SMILES | IC50 (Glutamate receptor 1 [1]) [µM] | IC50 (Glutamate receptor 1 [5]) [µM] | IC50 (Glutamate receptor 1 [7]) [µM] | clearance [8] [mL/min/kg] | IC50 (Cytochrome P450 1A2 [10]) [µM] | also measured
CCOCCN(c1ccc2[nH]c(=O)sc2c1)c1nc(-c2ccccn2)cs1 | 0.022 | – | – | – | – | –
CC(c1ccc2[nH]c(=O)sc2c1)c1ccn(-c2ccccn2)n1 (racemic) | 0.122 | 83.3 | 83.3 | 115 | 8.68 | Activity (Cytochrome P450 1A2 [2]): < 15%; Drug metabolism (Hepatocyte [3]): metabolite_detected; Drug metabolism (Hepatocyte [4]): metabolite_detected; Drug metabolism (Hepatocyte [6]): metabolite_detected; Drug metabolism (Hepatocyte [9]): metabolite_detected
CN(c1ccc2[nH]ncc2c1)c1ccn(-c2ccccn2)n1 | 0.353 | > 83.3 | > 83.3 | 61.3 | 0.23 | –
C[C@@H](c1ccc2[nH]c(=O)sc2c1)c1ccn(-c2ccc(CCO)cn2)n1 | 0.0616 | 25.7 | 83.3 | 16.3 | – | –
C[C@@H](c1ccc2[nH]c(=O)sc2c1)c1ccn(-c2ccc(F)cn2)n1 | 0.0536 | 83.3 | 83.3 | 42.2 | – | –
C[C@H](c1ccc2[nH]c(=O)sc2c1)c1ccn(-c2ccc(OCCO)cn2)n1 | 1.79 | 9.26 | 9.26 | – | – | –
C[C@H](c1ccc2[nH]c(=O)sc2c1)c1ccn(-c2ccccn2)n1 | 0.615 | 83.3 | 9.26 | 144 | 4.67 | Activity (Cytochrome P450 1A2 [2]): < 15%
C[C@@H](c1ccc2[nH]c(=O)sc2c1)c1ccn(-c2ccccn2)n1 | 0.0509 | 83.3 | 9.26 | 99 | > 10 | Activity (Cytochrome P450 1A2 [2]): < 15%
C[C@H](c1ccc2[nH]c(=O)sc2c1)c1ccn(-c2ccc(CCO)cn2)n1 | 2.82 | 9.26 | 9.26 | – | – | –
CN(c1ccc(O)cc1)c1nc(-c2ccccn2)cs1 | 2.97 | > 83.3 | > 83.3 | 234 | – | IC50 (Glutamate receptor 1 [11]): > 83.3 µM; IC50 (Glutamate receptor 1 [12]): > 83.3 µM; metabolised (UGT [13]): 33%; Drug metabolism (Hepatocyte [14]): metabolite_detected; Drug metabolism (Hepatocyte [15]): metabolite_detected; metabolised (UGT [16]): 99%
C[C@@H](c1ccc2[nH]c(=O)sc2c1)c1ccn(-c2ccc(CCC(C)(C)O)cn2)n1 | 0.16 | 9.26 | 9.26 | 6 | – | –
CN(c1ccc2[nH]c(=O)sc2c1)c1nc(-c2ccccn2)cs1 | 0.07 | > 83.3 | > 83.3 | 96.6 | 0.36 | –
N#Cc1ccccc1-c1cc(-c2ccccn2)cn(-c2ccccc2)c1=O [PERAMPANEL] | 1.18 | 0.485 | 6.51 | – | – | ED50 (Rattus norvegicus [17]): 10.6 mg/kg; IC50 (Glutamate receptor 1 [11]): 0.243 µM; IC50 (Glutamate receptor 1 [12]): 0.623 µM; Activity (Rattus norvegicus [18]): Toxic; Ratio TD50/ED50 (Rattus norvegicus [19]): 0.4
CN(c1ccc2[nH]ncc2c1)c1nc(-c2ccccn2)cs1 | 0.147 | > 83.3 | > 83.3 | 71.5 | 0.222 | AUC [20]: 52300 ng·h/mL; Cmax [21]: 3740 ng/mL; AUC [22]: 3150 ng·h/mL; Cmax [23]: 1930 ng/mL
Cn1ccc(CN(c2ccc3[nH]ncc3c2)c2nc(-c3ccccn3)cs2)n1 | 0.0539 | 83.3 | 83.3 | – | > 10 | Activity (Cytochrome P450 1A2 [2]): < 15%
